The source made the active and inactive calls.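 The calls were made as follows, unless noted: active = fluorescence slope higher than the sample average by over 3 SD (cut at about -0.22 in these data, passing the limit was not always enough); inactive = the rest.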
Experiments:
[1] = inhibitors of TNFa-induced NFkB p65 translocation, primary screen, imaging, HUVEC, MLSMR starter and 10KST1 sets (AID 438;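 active = inhibition above 20% together with a positive visual image hit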;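 also: compound added about 3h40 before a 20 min TNFalpha stimulation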;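 as to inhibition: signal is the nuclear over cytoplasmic p65 intensity ratio per well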); details: HUVEC TNFa-induced p65 nuclear translocation; cell count: measured here: nuclei count (cytotoxicity indicator), at 2.08 µM; inhibition: at 2 µM, stronger effect = higher value, 0% TNFa-plus-vehicle, 100% no-TNFa wells
[2] = inhibitors of mutant huntingtin aggregation, primary screen, imaging, exon1htt(103Q)mCFP cells, high-content imaging (AID 483;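 active = visual image review flags a hit and inhibition of aggregation exceeds 20%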;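 also: compound exposure lasted 3 days before fixation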;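 as to nuclei count: percent of the per-plate median nuclei count of sample wells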); details: exon1htt(103Q)mCFP cell line, aggregate imaging, at 2 µM; inhibition of aggregation: stronger effect = higher value; nuclei count: measured here: cell count, toxicity
[3] = inhibitors of E-selectin induction by TNFa, primary screen, imaging, HUVEC, immunofluorescence, MLSMR starter and 10KST1 sets (AID 487;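 active = visually confirmed hit in the image check and inhibition above 20%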;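 as to inhibition: signal is fraction of cell area covered by stained E-selectin grains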;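 as to nuclei count: 100% = median nuclei count of all wells on the same plate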); details: HUVEC TNFalpha-induced E-selectin immunofluorescence imaging, at 2 µM; inhibition: stronger effect = higher value; nuclei count: measured here: cell number, toxicity
[4] = target: Voltage-gated potassium channel subunit beta-2 (Rattus norvegicus) (UniProt P62483); assay: KvBeta enzyme negative modulators, primary screen, biochemical, NADPH fluorescence (AID 622); details: recombinant KvBeta, 4-cyanobenzaldehyde reduction, at 10 µM, stronger effect = higher value;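 also: slope of raw intensity against log time taken from 70 to 1610 s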
Chain of Voltage-gated potassium channel subunit beta-2 (Rattus norvegicus) (P62483 whole entry, looked up): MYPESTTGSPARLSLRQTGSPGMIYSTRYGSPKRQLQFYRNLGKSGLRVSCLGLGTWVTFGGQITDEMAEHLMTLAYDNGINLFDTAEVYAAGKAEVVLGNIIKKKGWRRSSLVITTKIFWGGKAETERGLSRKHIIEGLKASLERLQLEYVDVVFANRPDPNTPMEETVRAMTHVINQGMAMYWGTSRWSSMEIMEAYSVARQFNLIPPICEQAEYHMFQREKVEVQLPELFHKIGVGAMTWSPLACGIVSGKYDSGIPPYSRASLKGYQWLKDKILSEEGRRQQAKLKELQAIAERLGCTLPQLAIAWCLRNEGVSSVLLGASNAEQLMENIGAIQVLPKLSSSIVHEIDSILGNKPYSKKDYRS

[5] = target: Voltage-gated potassium channel subunit beta-2 (Rattus norvegicus) (UniProt P62483); assay: KvBeta positive modulators, primary screen, biochemical, NADPH fluorescence (AID 623;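 active = NADPH fluorescence slope more negative than the mean of all samples by about 3 SD, 99.7% confidence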;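 also: fluorescence intensity change per second fitted from 20 to 320 s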); details: Recombinant KvBeta, NADPH fluorescence decrease slope, 10 min; at 10 µM; stronger effect = lower value
[6] = target: Muscarinic acetylcholine receptor M4 (Homo sapiens) (UniProt P08173); assay: compounds altering M4/GIRK thallium flux, either direction, primary screen, M4 allosteric agonist project, cell-based, HEK293 M4/GIRK, BTC-AM (AID 625;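 active = fluorescence slope after compound addition differing from the mean of all tested samples at 99.7% confidence, mostly higher but some lower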;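 also: thallium influx through GIRK channels coupled to M4 in HEK293 cells with BTC-AM dye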); details: at 10 µM, actives lie on both sides
Chain of Muscarinic acetylcholine receptor M4 (Homo sapiens) (P08173 whole entry, looked up): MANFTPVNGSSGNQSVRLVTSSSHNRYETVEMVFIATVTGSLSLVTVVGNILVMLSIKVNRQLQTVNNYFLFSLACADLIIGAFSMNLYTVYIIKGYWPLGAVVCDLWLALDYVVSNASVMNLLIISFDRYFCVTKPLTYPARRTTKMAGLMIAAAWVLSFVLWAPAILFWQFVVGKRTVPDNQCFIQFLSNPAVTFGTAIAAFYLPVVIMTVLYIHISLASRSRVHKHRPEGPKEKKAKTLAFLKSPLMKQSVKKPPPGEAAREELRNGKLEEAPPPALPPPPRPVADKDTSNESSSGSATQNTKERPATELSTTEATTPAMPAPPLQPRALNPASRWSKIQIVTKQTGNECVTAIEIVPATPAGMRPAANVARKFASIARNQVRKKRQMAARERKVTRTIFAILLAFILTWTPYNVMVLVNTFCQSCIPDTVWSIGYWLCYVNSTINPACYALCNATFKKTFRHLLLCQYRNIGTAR
In short: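 assay system = HEK293 cells with M4 receptor and GIRK channels | medium = pH 7.3 thallium assay buffer | doses = 10 µM final, single point | timing = cells overnight at 37 °C, BTC-AM loading 1 h, reads 2 min total | signal = BTC-AM fluorescence, 1 Hz kinetic reads | read-out = post-addition slope, 15–24 s, of baseline-normalized fluorescence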

[7] = inhibitors of Sendai virus-induced IRF3 signaling, primary screen, TLR/RLR signaling modifier project, cell-based, Sendai virus stimulus, luciferase, 10K MLSCN set (AID 602276;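 active = inhibition at or above 50% at 10 µM; inactive = inhibition below 50%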;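 also: firefly luciferase from ISG56 promoter only with Renilla not read in this screen; 0% = Sendai virus plus DMSO and 100% = medium plus DMSO without virus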); details: HEK293 RL24 IRF3 luciferase reporter, at 10 µM, stronger effect = higher value
[8] = inhibitors of poly I:C-induced TLR3 signaling, primary screen, cell-based, poly I:C stimulus, luciferase, 10K MLSCN set (AID 602277;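 active = inhibition of the reporter signal at or above 50%; inactive = inhibition below 50%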); details: HEK293-TLR3 RL24 IRF3 luciferase reporter, at 10 µM, stronger effect = higher value

Structure (SMILES)	cell count [1]	inhibition [1]	inhibition of aggregation [2]	nuclei count [2] [%]	inhibition [3]	nuclei count [3] [%]	fluorescence slope [4]	NADPH fluorescence slope [5]	fluorescence slope [6]	inhibition [7]	inhibition [8]
c1coc(-c2nnc(-c3cccs3)o2)c1	497	-1.7% (inactive)	13.3% (inactive)	75	-7.2% (inactive)	115	-0.51 (inactive)	-6.6e-07 (inactive)	0.00586 (inactive)	-25.9% (inactive)	-87.8% (inactive)
C=CCOC(=O)C(C#N)c1nc2ccccc2nc1N1CCN(Cc2ccccc2)CC1 (centres undefined)	469	-5.7% (inactive)	-12.3% (inactive)	94.6	-69.4% (inactive)	181	-0.402 (inactive)	6.8e-05 (inactive)	0.0023 (inactive)	10.9% (inactive)	18.7% (inactive)
CCn1c(CCNC(=O)c2ccc(OC)c(OC)c2)nc2ccccc21	275	-8.5% (inactive)	-14.6% (inactive)	95.7	3.1% (inactive)	88.5	-0.468 (inactive)	-3.6e-05 (inactive)	0.00543 (inactive)	15.9% (inactive)	6.06% (inactive)
CCNc1nc(NC(C)C)nc(N(C#N)CCOc2ccc(Cl)cc2Cl)n1	603	-8.6% (inactive)	20.7% (inactive)	98.5	-123% (inactive)	96.3	-0.446 (inactive)	-3.7e-05 (inactive)	0.00644 (inactive)	15.5% (inactive)	-2.09% (inactive)
COC(=O)CN(c1ccc(F)cc1)S(=O)(=O)c1ccccc1	329	1.8% (inactive)	-0.2% (inactive)	86.5	-92.2% (inactive)	95.6	-0.527 (inactive)	-0.000183 (inactive)	0.00367 (inactive)	6.05% (inactive)	-8.76% (inactive)
Cc1ccc2c(c1C)NC(C)CC2C (centres undefined)	553	9.8% (inactive)	5.9% (inactive)	101	35.5% (inactive)	100	-0.604 (inactive)	-2.8e-05 (inactive)	0.0052 (inactive)	11.1% (inactive)	13.6% (inactive)
COc1ccc2c(c1)CCc1c(C(=O)N3CCCc4ccccc43)noc1-2	419	-4.5% (inactive)	17.4% (inactive)	69.7	-32.7% (inactive)	108	-0.459 (inactive)	-0.000351 (inactive)	0.00416 (inactive)	-24% (inactive)	-75% (inactive)
CC(C)(C)c1ccccc1NC(=O)c1cccnc1	224	-5.6% (inactive)	28.5% (inactive)	91.8	-81.8% (inactive)	89.7	-0.533 (inactive)	-2.2e-05 (inactive)	0.00439 (inactive)	15.7% (inactive)	19.9% (inactive)
COc1ccc(-c2nc(N)nc(C)c2Oc2ccccc2Br)c(O)c1	382	6.9% (inactive)	-14% (inactive)	100	-64.3% (inactive)	85.6	-0.496 (inactive)	6e-05 (inactive)	0.00571 (inactive)	10.9% (inactive)	53% (active)
CCOc1ncccc1C(=O)OCC(=O)Nc1ncc(C(F)(F)F)cc1Cl	474	-12.1% (inactive)	-26.1% (inactive)	80.7	-29% (inactive)	108	-0.588 (inactive)	2.6e-05 (inactive)	0.00542 (inactive)	22.1% (inactive)	18% (inactive)
Cc1nc(NC2=NCN(CCCN3CCOCC3)CN2)nc2c(C)cccc12	552	12.1% (inactive)	0.1% (inactive)	73.7	35.4% (inactive)	97.1	-0.571 (inactive)	-6.5e-05 (inactive)	0.00567 (inactive)	26.7% (inactive)	31.4% (inactive)
Cn1c(=O)cc(OCC(=O)N2CCN(c3cccc(C(F)(F)F)c3)CC2)c2ccccc21	377	-8.3% (inactive)	-13.4% (inactive)	118	-12.8% (inactive)	113	-0.426 (inactive)	6.8e-05 (inactive)	0.00701 (inactive)	13.7% (inactive)	15.2% (inactive)
Cn1c(Cc2cccs2)nnc1SCC(=O)N1CCc2ccccc21	369	-1.8% (inactive)	14.1% (inactive)	93.4	-67.8% (inactive)	93.3	-0.479 (inactive)	-6.1e-05 (inactive)	0.00472 (inactive)	8.51% (inactive)	16.5% (inactive)
COc1cc(C(=O)N2CCC(c3nc(-c4cccnc4)no3)CC2)cc(OC)c1OC	651	-29.6% (inactive)	2.1% (inactive)	110	-33.4% (inactive)	102	-0.28 (inactive)	-1.2e-05 (inactive)	0.00617 (inactive)	5.18% (inactive)	24.5% (inactive)
